HSF1 inh: HSF1 inhibition. activity change, negative = inhibition, % at 7.5 µM (by protocol). NIH3T3-HGL HSE-luciferase, MG132-induced, luminescence 8 h; hits give low values. actives 0.77% (n = 300,000);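 active means more than half of replicate wells show activity change below -50%, luminescence cut by over half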;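 further: luciferase reports HSF-1 transcriptional activity via heat shock element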
PERK inhibitor: human PERK inhibition, primary cell-based screen; inhibition, % at 5.6 µM; Q9NZJ5; CHO PERK-DD fusion, SEAP luminescence translation reporter; actives 0.17% (n = 220,000);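 active means inhibition above the mean inhibition of all tested compounds plus 3 SD, set separately per screening campaign, cut at about 2.9% in these data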;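 further: PERK kinase domain activated by AP20187 dimerizer at 100 nM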
Target sequence (Q9NZJ5 whole entry, looked up, the tested form may be a part): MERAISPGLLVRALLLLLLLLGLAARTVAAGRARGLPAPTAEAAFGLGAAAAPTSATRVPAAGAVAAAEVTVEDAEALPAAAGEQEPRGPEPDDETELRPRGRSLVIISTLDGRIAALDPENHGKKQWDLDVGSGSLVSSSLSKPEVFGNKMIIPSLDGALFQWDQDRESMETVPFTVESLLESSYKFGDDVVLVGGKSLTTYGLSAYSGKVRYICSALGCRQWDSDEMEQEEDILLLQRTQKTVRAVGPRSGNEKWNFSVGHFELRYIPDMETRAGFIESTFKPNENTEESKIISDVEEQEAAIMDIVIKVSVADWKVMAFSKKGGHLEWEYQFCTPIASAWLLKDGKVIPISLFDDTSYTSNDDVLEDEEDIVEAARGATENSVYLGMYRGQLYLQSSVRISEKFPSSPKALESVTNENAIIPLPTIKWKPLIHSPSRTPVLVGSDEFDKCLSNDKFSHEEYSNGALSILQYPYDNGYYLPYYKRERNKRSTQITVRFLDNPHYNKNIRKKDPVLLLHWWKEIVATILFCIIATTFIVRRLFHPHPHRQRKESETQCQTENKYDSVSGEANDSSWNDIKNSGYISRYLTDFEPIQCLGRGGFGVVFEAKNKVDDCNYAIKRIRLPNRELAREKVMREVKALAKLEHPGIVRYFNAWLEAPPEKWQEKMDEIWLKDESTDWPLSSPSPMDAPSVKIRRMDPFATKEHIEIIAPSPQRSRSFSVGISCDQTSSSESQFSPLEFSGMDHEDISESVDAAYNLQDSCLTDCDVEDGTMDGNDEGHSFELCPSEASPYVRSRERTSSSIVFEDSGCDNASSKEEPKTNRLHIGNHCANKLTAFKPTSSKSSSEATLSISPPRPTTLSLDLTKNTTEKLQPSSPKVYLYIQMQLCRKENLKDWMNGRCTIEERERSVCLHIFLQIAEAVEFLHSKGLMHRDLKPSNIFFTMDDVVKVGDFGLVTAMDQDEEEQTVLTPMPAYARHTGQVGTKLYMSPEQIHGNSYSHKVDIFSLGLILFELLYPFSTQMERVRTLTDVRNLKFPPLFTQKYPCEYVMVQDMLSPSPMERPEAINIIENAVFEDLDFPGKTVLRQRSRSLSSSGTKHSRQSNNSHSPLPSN
STAT3 act: increases IL-6 driven STAT3 reporter signal. actives 0.91% (n = 190,000). activation (% of control), % at 5.6 µM. U3A cells, IL-6 STAT3-luciferase reporter, luminescence; 100% = signal with IL-6 EC80 alone. AID 871;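 active means activation above the screen-wide mean of compound activation plus 3 SD, cut at about 130% in these data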
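Material: STAT1-lacking human U3A cells, STAT3 luciferase reporter | Benchmarks: IL-6-only wells as 100% reference | Probe or stimulus: IL-6 (33 ng/mL) | Timing: Compound 1 h, then IL-6 6 h at 37 °C | Detection: Luminescence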
PolyA inhibitor: blocks polyadenylation in yeast reporter cells; S. cerevisiae SKY197-pL101 polyadenylation reporter, beta-gal luminescence; efflux-impaired pdr1/pdr3 knockout yeast; score 100 = 6 SD above DMSO; activity score, % at 12 µM; actives 0.02% (n = 300,000); AID 1875;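 active means lowest replicate activity score at least 50, where 100 means six control SD above control mean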;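 further: yeast exposed to compound for 9 h at 30 °C; higher score means more reporter readthrough which indicates perturbed polyadenylation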
AHR act: activates the human aryl hydrocarbon receptor. actives 2.5% (n = 320,000). P35869. activation, % at 5 µM. AHR-responsive luciferase reporter cells, luminescence. AID 2796; in the data active means activation above about 47%
Hsp70 act: switches on Hsp70 transcription | HeLa Hsp70 promoter luciferase reporter, luminescence; scaled: vehicle 0, proteasome-inhibitor control 100% | activation, % at 10 µM | actives 0.04% (n = 200,000) | AID 1203;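 active means activation above the mean across all tested compounds plus 3 SD, cutoff set per campaign, cut at about 5.5% in these data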
AHR act cf: human AHR activation, confirmation | shares compounds with AHR act | human cells, AHR-responsive luciferase reporter, luminescence | activation, % at 9 µM | actives 87% (n = 2,300) | AID 2845; in the data active means activation above about 49%;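 further: HepG2 hepatoma cells carrying a DRE-driven firefly luciferase reporter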
PXR counter: counter-screen for AHR activators: human PXR activators | actives 88% (n = 2,300) | cell-based PXR reporter, luciferase luminescence | shares compounds with AHR act | activation, % at 11.6 µM | AID 434939; in the data active means activation above about 11%;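 further: human hepatoma DPX-2 cells expressing full-length human PXR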
Of the large screens only hits and unclear results are named; the others gave an inactive call (follow-up assays come after a bar, where shown). In the library only some 3.6% were active in any assay of this set; here they are far more common.

O=C(O)/C=C/c1ccc(Oc2ncccn2)cc1	none (no result: PERK inhibitor, STAT3 act, Hsp70 act)
Cc1ccc(-c2noc(-c3ccccc3Br)n2)cc1	AHR act 126 (no result: HSF1 inh) | AHR act cf 120 | PXR counter 18
Cc1ccc(C(=O)Nc2ccc3c(c2)OCO3)cc1NC(=O)c1ccco1	AHR act 122.0 | AHR act cf 86.1 | PXR counter 33.3
COc1ccc(-c2nc(C#N)c(NCCc3ccccc3)o2)cc1	none
O=C1CN(C(=O)CNCc2ccccc2Cl)c2ccccc2N1	AHR act 88 (no result: STAT3 act, Hsp70 act) | AHR act cf 61 | PXR counter 39
N/C(=N\c1nc2ccccc2o1)NC(=O)c1ccccc1	AHR act 184 | AHR act cf 180 | PXR counter 94
CC(C)CCN1C(=O)c2ccc(C(=O)N3CCCCC3)cc2C1=O	none (no result: PERK inhibitor, STAT3 act, Hsp70 act)
O=C1C(Cc2ccccc2O)NC(=S)N1c1ccccc1 (stereo unspecified)	none (no result: STAT3 act, Hsp70 act)
Cc1nn(CC(=O)Nc2ccc(Br)cc2F)c(=O)c2cccn12	none (no result: PERK inhibitor, STAT3 act, Hsp70 act)
O=C(CSc1nnc(NC(=O)c2ccc3c(c2)OCO3)s1)NCc1ccco1	AHR act 82 (no result: HSF1 inh, PolyA inhibitor) | AHR act cf inactive | PXR counter 11
CCCc1ccc(OCc2ccc(C(=O)O)o2)c(OC)c1	none
O=C1NC(c2ccc(Br)cc2)Nc2ccccc21 (stereo unspecified)	AHR act 80.1 (no result: PERK inhibitor, STAT3 act, Hsp70 act) | AHR act cf 62.0 | PXR counter 21.7
CCCN(Cc1nnc(-c2ccccc2Cl)o1)C(=O)c1cccc(S(=O)(=O)N2CCOCC2)c1	none (no result: PERK inhibitor, STAT3 act, Hsp70 act)
CCOc1ccc2oc(C(=O)Nc3ccc4c(c3)OCO4)c(C)c2c1	AHR act 83 (no result: PERK inhibitor, STAT3 act, Hsp70 act) | AHR act cf inactive | PXR counter 25
O=C(Nc1ccc(S(=O)(=O)N2CCCc3ccccc32)cc1)C1CCCO1 (stereo unspecified)	none
CCn1c(C(=O)O)c(CC(=O)Nc2ccccc2OC)c2ccccc21	none (no result: PERK inhibitor, STAT3 act, Hsp70 act)
COc1ccccc1C(=O)NCCC(=O)NCC1CCCO1 (stereo unspecified)	none (no result: HSF1 inh, PERK inhibitor, STAT3 act, PolyA inhibitor, Hsp70 act)
c1ccc(-c2n[nH]c(-c3ccccn3)n2)cc1	AHR act 90 | AHR act cf 81 | PXR counter 24
Oc1cncc(Cc2ccccc2)c1	none (no result: PERK inhibitor, STAT3 act, Hsp70 act)
Cc1cc2c(NC3CCCCC3)ncnc2s1	none (no result: PERK inhibitor, STAT3 act, AHR act, Hsp70 act)
COc1cc(C)ccc1N(CCCN1C(=O)c2cccc3cccc(c23)C1=O)C(=O)c1cccs1	none
O=C(CSc1nc(C(F)(F)F)cc(=O)[nH]1)Nc1nccs1	none (no result: PERK inhibitor, STAT3 act, Hsp70 act)
O=C(Nc1ccc2c(c1)OCO2)c1ccc(Br)c(S(=O)(=O)N2CCCC2)c1	AHR act 87.1 | AHR act cf inactive | PXR counter 154.0
COc1ccc2nc(NNC(=O)C3COc4ccccc4O3)sc2c1 (stereo unspecified)	AHR act 117 | AHR act cf 76 | PXR counter 30
CCN(CC)C(=O)C1CCCN(c2ncnc3c2cnn3-c2ccc(Cl)cc2)C1 (stereo unspecified)	none (no result: PERK inhibitor, STAT3 act, Hsp70 act)
Cc1nnc(Nc2ccccn2)c2ccccc12	AHR act 148 | AHR act cf 143 | PXR counter 58
O=C(CN1CCN(c2ccccc2O)CC1)Nc1ccccc1C(=O)NCCc1ccccc1	AHR act 91 (no result: HSF1 inh, PERK inhibitor, STAT3 act, PolyA inhibitor, Hsp70 act) | AHR act cf 93 | PXR counter 85
c1ccc(C2Nc3ccccc3-c3nc4ccccc4n32)nc1 (stereo unspecified)	AHR act 80 | AHR act cf 88 | PXR counter 114
COc1cc2c(cc1OC)/C(=C/c1ccc(Br)cc1)C(=O)OC2	AHR act 85 | AHR act cf 60 | PXR counter 15
CN1CCN(C2=Nc3c(Cl)cc(Cl)c4cccc2c34)CC1	AHR act 82 | AHR act cf 91 | PXR counter 27
CCn1nc(C(=O)Nc2nc3ccccc3[nH]2)c2ccccc2c1=O	none
CCn1c(=O)cc(OCC(=O)NCc2ccc(C)o2)c2ccccc21	AHR act 96 | AHR act cf inactive | PXR counter 25
N#Cc1c(N)nc(N)nc1Nc1ccc(Br)cc1	AHR act 83 (no result: STAT3 act, Hsp70 act) | AHR act cf 72 | PXR counter 17
CCOc1ccc(C2=Nn3c(nnc3-c3ccccn3)SC2)cc1	none
Cc1cc(=O)n2nc(N3CCC(C(=O)NCc4ccccc4F)CC3)sc2n1	none (no result: PERK inhibitor, STAT3 act, Hsp70 act)
CCCCNc1c(-c2ccc(OC)c(SC3CCCCC3)c2)nc2cnccn12	AHR act 94 (no result: PERK inhibitor, STAT3 act, Hsp70 act) | AHR act cf 58 | PXR counter 169
O=C(O)c1ccc(N=Nc2c(O)[nH]c3ccc(Br)cc23)cc1	none (no result: PERK inhibitor, STAT3 act, Hsp70 act)
COc1cccc(NC(=O)CSc2nnc3ccc(-c4ccccn4)nn23)c1	none (no result: PERK inhibitor, STAT3 act, AHR act, Hsp70 act)
O=C(COc1ccc2ccccc2c1)N/N=C/C1CC=CCC1 (stereo unspecified)	AHR act 85 | AHR act cf inactive | PXR counter 12
COc1ccccc1C(=O)Nc1nnc(C)s1	none
COc1ccc(-c2nn3c(-c4ccccc4)nnc3s2)cc1	none
CC(=O)N1c2ccc(S(=O)(=O)N3CCCCC3)cc2CC1C(=O)NCc1ccc(N(C)C)cc1 (stereo unspecified)	none (no result: PERK inhibitor, STAT3 act, Hsp70 act)
Cn1cc(/C=C(\NC(=O)c2ccccc2)C(=O)N2CCOCC2)c2ccccc21	AHR act 85 (no result: PERK inhibitor, STAT3 act, Hsp70 act) | AHR act cf inactive | PXR counter 87
COc1ccccc1-c1nc(-c2ccncc2)no1	AHR act 80 | AHR act cf 83 | PXR counter 35
NC(=O)c1cc([N+](=O)[O-])ccc1NCc1cccnc1	none
O=C1CN(C(=O)CNCc2cccc(Cl)c2)c2ccccc2N1	none (no result: STAT3 act, Hsp70 act)
CCOc1ccc(NS(=O)(=O)c2ccc(C(=O)NCC(c3ccc(OC)cc3)N3CCCC3)cc2)cc1 (stereo unspecified)	none (no result: PERK inhibitor, STAT3 act, Hsp70 act)
N#Cc1ccc(NC(=O)CN2C(=O)NC3(CCCC3)C2=O)cc1	none (no result: PERK inhibitor, STAT3 act, Hsp70 act)
COc1ccc(Nc2nc(C)cc(C)c2C#N)cc1OC	HSF1 inh inconclusive, AHR act 114 | AHR act cf 59 | PXR counter 20
CCN(CC)C(=O)Sc1cccc2cccnc12	none
COc1ccc(S(=O)(=O)N(C)c2nc3ccccc3n3c(CC(C)C)nnc23)cc1	none (no result: PERK inhibitor, STAT3 act, Hsp70 act)
CC(C)c1ccc(NC(=O)c2sccc2-n2cccc2)cc1	AHR act 84 | AHR act cf 113 | PXR counter 46
O=C(NCCN1CCCC1)c1ccc2c(c1)N(Cc1ccccc1)C(=O)c1ccccc1S2(=O)=O	none (no result: PERK inhibitor, STAT3 act, Hsp70 act)
CCC(C)Oc1cc(-c2ccnc(Nc3cccc(Cl)c3)n2)ccn1 (stereo unspecified)	AHR act 114.2 (no result: PERK inhibitor, STAT3 act, Hsp70 act) | AHR act cf 72.1 | PXR counter 31.3
Cc1ccccc1C(=O)Nc1ccc(Cl)cn1	none
CN(C(=O)c1cc([N+](=O)[O-])ccc1NCc1cccnc1)c1ccccc1	AHR act 80 (no result: PERK inhibitor, STAT3 act, Hsp70 act) | AHR act cf 72 | PXR counter 88

Compound activity as filed in PubChem.
